Results as given in paper PMC3601785 (ACS medicinal chemistry letters, 2012).
Blank lines part the entries; values can stand above or below the compound they belong to.

Tests used:
Aurora B = conditions: [ATP] lower than in the RSK assay; cited from earlier work
aqueous solubility = format: physicochemical
p70 S6 kinase = conditions: cited from earlier work
[1] = pharmacokinetic analysis, single i.v. or i.p. dose; format: in vivo, male CD-1 mice; conditions: male, CD-1, mouse, plasma, other: intravenous (i.v.) or intraperitoneal (i.p.)
Procedure, shortened: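 Single dose given iv or ip to male CD-1 mice in 1:1:15 Cremophor:EtOH:phosphate-buffered saline. Plasma concentrations used to derive half-life, Cmax, C0 (maximum plasma concentration extrapolated to t = 0) and AUC extrapolated to infinity and normalized to dose in mg/kg.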

[2] = tested on: mitogen-and stress-activated kinase; conditions: cited from earlier work
[3] = tested on: RSK biomarkers (peEF2, cyclin D1, phospho-motif) in MCF-7 cells; experiment: RSK biomarkers in PMA-stimulated MCF-7 cells by immunoblotting; format: cell-based, human; conditions: MCF-7 cells pre-treated with SL0101 (100 μM) or 7 (25 μM), then PMA
Procedure, shortened: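 MCF-7 cells pretreated with test compound (reference inhibitor 100 μM; analogue 25 μM) or vehicle, then treated with DMSO or the mitogen PMA. Lysates analysed by immunoblotting for RSK biomarkers, including eEF2 phosphorylation.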

PIM 3 = conditions: [ATP] lower than in the RSK assay; cited from earlier work
[4] = biological target: T1, purified, recombinant RSK2 (Homo sapiens, UniProt P51812); experiment: in vitro kinase assay, inhibition of purified recombinant RSK2; format: biochemical
MCF-10A cells = experiment: MCF-10A proliferation; format: cell-based; conditions: various concentrations, 48 h
Procedure, shortened: (§1)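 Test compound added at time 0 at various concentrations. Proliferation read as cellular ATP content after 48 h of treatment. Values expressed as fold proliferation as a percentage of vehicle-treated cells. n = 3 experiments, each in quadruplicate, with SD and Student's t test against vehicle; for MCF-7, also against the reference inhibitor.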

MCF-7 cells = experiment: MCF-7 proliferation; format: cell-based, human
Procedure, shortened: as §1

[5] = biological target: T1, purified, recombinant RSK2; conditions: cited from earlier work

T1 sequence (P51812 whole entry, species assumed): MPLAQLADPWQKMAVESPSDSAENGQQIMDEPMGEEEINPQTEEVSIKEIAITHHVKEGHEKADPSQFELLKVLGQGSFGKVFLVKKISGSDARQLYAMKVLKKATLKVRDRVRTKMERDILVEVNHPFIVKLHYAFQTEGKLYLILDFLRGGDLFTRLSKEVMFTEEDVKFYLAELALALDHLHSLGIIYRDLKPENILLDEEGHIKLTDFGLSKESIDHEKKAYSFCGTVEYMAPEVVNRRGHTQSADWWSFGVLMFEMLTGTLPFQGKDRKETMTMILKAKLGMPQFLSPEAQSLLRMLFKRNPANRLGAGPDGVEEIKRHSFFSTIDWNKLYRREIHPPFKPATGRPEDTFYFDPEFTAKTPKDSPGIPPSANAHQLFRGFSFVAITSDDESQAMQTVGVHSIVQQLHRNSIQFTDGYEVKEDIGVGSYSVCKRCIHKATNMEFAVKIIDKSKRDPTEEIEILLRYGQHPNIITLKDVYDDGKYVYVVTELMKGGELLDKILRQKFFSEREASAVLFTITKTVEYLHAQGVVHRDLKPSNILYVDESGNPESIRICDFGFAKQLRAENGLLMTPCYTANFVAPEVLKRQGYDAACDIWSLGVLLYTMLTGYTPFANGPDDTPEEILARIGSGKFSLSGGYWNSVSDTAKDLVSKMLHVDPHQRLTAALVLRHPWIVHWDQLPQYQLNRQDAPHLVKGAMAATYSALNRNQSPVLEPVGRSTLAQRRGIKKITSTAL

- solubility (aqueous solubility; carrier of 1:1:15 Cremophor:EtOH:phosphate-buffered saline was required): limited solubility
- half-life [1]: < 30 min
Compound: CC(=O)O[C@@H]1[C@@H](OC(C)=O)[C@@H](O)[C@H](Oc2c(-c3ccc(O)cc3)oc3cc(O)cc(O)c3c2=O)O[C@H]1C [SL0101]
- inhibition of Aurora B (Aurora B): partially inhibit
- inhibition of p70 S6 kinase (p70 S6 kinase): did not inhibit
- inhibition of mitogen-and stress-activated kinase [2]: did not inhibit
- cyclin D1 levels [3]: decreased cyclin D1 levels
- intensity of band at ~ 27 kDa, (Lys/Arg)XX(Lys/Arg)X(pSer/pThr) motif antibody [3]: intensity decreases
- peEF2 levels compared to the PMA control [3]: increased peEF2 levels
- inhibition of PIM 3 (PIM 3): partially inhibit

Compound: CCC[C@@H]1O[C@@H](Oc2c(-c3ccc(O)cc3)oc3cc(O)cc(O)c3c2=O)[C@H](O)[C@H](O)[C@H]1OC(C)=O [compound 5]
- change of RSK2 IC50 in comparison to the 5″-n-propyl analogue 3 [4]: increased the IC50, but this difference was not statistically significant

- change of RSK2 IC50 in comparison to the 5″-n-propyl analogue 3 [4]: did not alter the IC50
Compound: CCC[C@@H]1O[C@@H](Oc2c(-c3ccc(O)cc3)oc3cc(O)cc(O)c3c2=O)[C@H](OC(C)=O)[C@H](O)[C@H]1OC(C)=O [compound 6]

- solubility (aqueous solubility; aqueous solution): ≤ 25 µM
Compound: CCC[C@@H]1O[C@@H](Oc2c(-c3ccc(O)cc3)oc3cc(O)cc(O)c3c2=O)[C@H](O)[C@H](OC(C)=O)[C@H]1OC(C)=O [compound 7]
- inhibition of MCF-10A proliferation (MCF-10A cells): not MCF-10A proliferation
- ability to inhibit MCF-7 proliferation, fold better compared to SL0101 (1) (MCF-7 cells): 2 fold
- inhibition of MCF-7 proliferation (MCF-7 cells; various concentrations, 48 h): inhibits MCF-7
- cyclin D1 levels [3]: decreased cyclin D1 levels
- intensity of band at ~ 27 kDa, (Lys/Arg)XX(Lys/Arg)X(pSer/pThr) motif antibody [3]: intensity decreases
- peEF2 levels compared to the PMA control [3]: increased peEF2 levels

- change of RSK2 IC50 in comparison to the 5″-n-propyl analogue 3 [4]: doubled the IC50
Compound: CCC[C@@H]1O[C@@H](Oc2c(-c3ccc(O)cc3)oc3cc(O)cc(O)c3c2=O)[C@H](OC(C)=O)[C@H](OC(C)=O)[C@H]1OC(C)=O [compound 8]

Compound: CC1OC(Oc2c(-c3ccc(O)cc3)oc3cc(O)cc(O)c3c2=O)C(O)C(O)C1O (centres unmarked) [deacetylated SL0101]
- potency for RSK inhibition, fold less potent than SL0101 (1) [5]: ~ 10 fold
